Data as given in PMC2810120 (Chemical biology & drug design, 2009).
pKd: −log10 of the molar value. Non-standard residues stand in square brackets, D forms with d. Residues, ends and D or L forms follow the SMILES beside them. *: point of attachment. pS = N[C@@H](COP(=O)(O)O)C(=O)O; pNA = O=[N+]([O-])c1ccc(N*)cc1

Columns and labels:
human Pin1 (human) = human Pin1 (human) (UniProt Q13526); experiment: NMR titration
[1] = Parallel artificial membrane permeation assay; format: in vitro ADME; conditions: 100 μM compound, pH 7.2, acceptor concentration after 8 h
Outline: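 Lipid-impregnated hydrophobic filter (lipid applied in chloroform, solvent fully evaporated) separates donor from acceptor wells of phosphate buffer pH 7.2. Test compound is added at 100 μM to the donor side, with stock DMSO <5%. A membrane-free equilibrium well is run in parallel. Acceptor and equilibrium concentrations are measured by LC-MS AUC. % flux is the acceptor concentration after 8 h relative to the membrane-free reference well.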

Plasma stability assay = format: in vitro ADME; conditions: rat plasma, 37 °C, 20 μM, after 30 min
Outline: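 Test compound at 20 μM final is incubated in fresh rat plasma at 37 °C. Samples are stopped at 0, 30 and 60 min with two volumes of methanol containing internal standard, then protein is precipitated and samples centrifuged for LC-MS. % parent remaining is taken against the 0 min sample from peak-area ratios to the internal standard. Run in duplicate with a plasma-labile positive control.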

Sequence of UniProt Q13526 (Q13526 whole entry): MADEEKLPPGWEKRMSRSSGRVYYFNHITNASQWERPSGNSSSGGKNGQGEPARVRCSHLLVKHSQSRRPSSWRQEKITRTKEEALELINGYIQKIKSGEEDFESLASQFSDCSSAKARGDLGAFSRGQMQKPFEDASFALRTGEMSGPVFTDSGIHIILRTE

Compound	pKd (human Pin1 (human))	PAMPA FLUX (%) [1] [%]	plasma stability (Plasma stability assay)
Pintide (peptide)	3.49	–	–
N=C(N)NCCC[C@H](NC(=O)[C@@H]1CCCN1C(=O)[C@H](COP(=O)(O)O)NC(=O)[C@H](Cc1ccc(O)cc1)NC(=O)[C@H](Cc1ccccc1)NC(=O)[C@@H](N)Cc1c[nH]c2ccccc12)C(=O)Nc1ccc([N+](=O)[O-])cc1 [Pintide] (H-WFY[pS]PR-pNA; N-terminus and C-terminus assumed)	–	14	rapidly degraded
